Data reported in paper PMC2836884 (Journal of Acquired Immune Deficiency Syndromes (1999), 2009).
Where two headings read alike, the source gives them in different places.

Key:
[1] = adults, cited from earlier work
[2] = children n = 22 (3 mo to 13 yrs), cited from earlier work
cytochrome P450 system = details: cited from earlier work
[3] = children receiving 8 mg/kg, primarily prepubescent; Jullien et al; cited from earlier work
[4] = in vivo, po; cited from earlier work
[5] = format: in vivo, human
Outline: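 HIV-1–infected patients aged 9–18 y, Tanner-stratified; one oral-solution dose of 8 mg/kg (max 600 mg) with water, fasted from 1 h before to 2 h after. Heparinised plasma sampled at 0–8 h (10 points) and assayed by reversed-phase HPLC-UV. Per-subject 1-compartment zero-order-absorption fit by weighted least squares gave kel and CL/F; Tmax by inspection; AUC 0–8 h.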

[6] = adults receiving 600 mg (approximately 8 mg/kg); Weller et al; cited from earlier work
[7] = in vivo, cited from earlier work
HIV = details: 8 mg/kg twice daily with AZT or 3TC; previously untreated children; cited from earlier work
[8] = adults n = 12 (24–48 yrs), cited from earlier work

Nc1nc(NC2CC2)c2ncn([C@H]3C=C[C@@H](CO)C3)c2n1 [ABC, Abacavir]
AUC ([1]; recommended dose 300 mg twice daily): 5000 to 6000 ng·h/mL | AUC ([1]; single-dose studies, 600 mg): 11000 to 16000 ng·h/mL | AUC ([2]; single dose 4 mg/kg): 2800 ng·h/mL | CL/F ([2]; single dose 4 mg/kg): 27.4 mL/min per kg | Cmax ([2]; single dose 4 mg/kg): 1700 ng/mL | t½ ([2]; single dose 4 mg/kg): 0.9 h | AUC ([2]; single dose 8 mg/kg): 8100 ng·h/mL | CL/F ([2]; single dose 8 mg/kg): 18.9 mL/min per kg | Cmax ([2]; single dose 8 mg/kg): 3900 ng/mL | t½ ([2]; single dose 8 mg/kg): 1.1 h | substrate or inhibitor of the cytochrome P450 system (cytochrome P450 system): not a substrate or inhibitor of the cytochrome P450 system | mean CL/F [3]: 15.8 mL/min per kg | amount eliminated unchanged in the urine [4]: < 5% | Intersubject variation of CL/F referenced to body weight ([5]; all subjects): more than 8 fold | share of the total AUC in the period after 8 hours ([5]; all subjects, estimated): < 3% | Tmax ([5]; both, human, plasma, po, 8 mg/kg): 1 h | mean CL/F [6]: 11.5 mL/min per kg | oral clearance, adjusted for body size, higher for children than adults ([7]; po): approximately 2 times | systemic exposure (AUC) in children lower than adult values [7]: approximately 50% | reduction in viral load versus AZT/3TC combination (HIV): larger reduction in viral load | AUC ([8]; single dose 4 mg/kg): 6000 ng·h/mL | CL/F ([8]; single dose 4 mg/kg): 13.4 mL/min per kg | Cmax ([8]; single dose 4 mg/kg): 2900 ng/mL | t½ ([8]; single dose 4 mg/kg): 1.2 h | CL/F ([8]; single dose 8 mg/kg (600 mg)): 10.2 mL/min per kg | AUC ([8]; single dose 8 mg/kg): 15700 ng·h/mL | Cmax ([8]; single dose 8 mg/kg): 4700 ng/mL | t½ ([8]; single dose 8 mg/kg): 1.7 h
